Reference: publication PMC6930338 (Journal of autoimmunity, 2019)
Substitutions are numbered along the chain they refer to. Where no end group is shown, it is not given here.

Key:
[1] = target: T1, HLA-DPA1*01:03/ HLA-DPB1*04:01 (Homo sapiens, UniProt P04440+P20036); experiment: In vitro competitive peptide binding to purified MHC class II
T1 sequence (P20036 29-260): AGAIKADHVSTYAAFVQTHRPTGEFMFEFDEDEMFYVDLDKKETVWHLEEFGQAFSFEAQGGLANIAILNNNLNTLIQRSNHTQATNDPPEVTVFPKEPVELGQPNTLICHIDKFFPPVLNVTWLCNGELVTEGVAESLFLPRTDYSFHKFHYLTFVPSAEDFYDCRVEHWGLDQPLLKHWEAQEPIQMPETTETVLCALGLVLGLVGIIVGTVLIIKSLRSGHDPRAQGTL
T1 sequence (P04440 30-258): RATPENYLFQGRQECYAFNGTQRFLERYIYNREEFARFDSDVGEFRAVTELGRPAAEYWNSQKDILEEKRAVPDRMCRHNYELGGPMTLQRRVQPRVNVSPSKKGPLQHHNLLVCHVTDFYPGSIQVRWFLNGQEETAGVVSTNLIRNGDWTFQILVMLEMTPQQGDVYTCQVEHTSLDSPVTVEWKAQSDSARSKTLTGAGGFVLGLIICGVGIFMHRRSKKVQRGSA
Method in brief: (§1)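 Candidate MPO peptides were picked by IEDB in silico prediction and then tested in vitro. Each peptide's inhibition of binding of a high-affinity radiolabeled peptide to purified HLA-DPB1*04:01 or HLA-DRB4*01:01 class II molecules was measured.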

[2] = target: HLA-DRB4*01:01/ *01:03 (Homo sapiens, UniProt P01903+P13762, G164S); experiment: as above
Method in brief: as §1

[3] = target: T2, HLA-DPA1*01:03/ HLA-DPB1*04:02 (Homo sapiens, UniProt P04440+P20036, A65V/A84D/A85E/L207M); experiment: In vitro competitive peptide binding to purified MHC class II
T2 sequence (P20036 29-260): T1 sequence (P20036 29-260)
T2 sequence (P04440 30-258 A65V/A84D/A85E): T1 sequence (P04440 30-258) with A36V, A55D, A56E

[4] = target: HLA-DRB1*03:04/ *03:07 (Homo sapiens, UniProt P01903+P01911, A100K/A102G/A103R/A169T/F55Y/I96L/K41T/L162R/M171V/P40S/Q125H/Q178H/Q39Y/R42S/T106N/T262R/W38E/Y61H); experiment: as above
[5] = target: HLA-DRB1*04:01-*04:13 (Homo sapiens, UniProt P01903+P01911, A100K/A169T/F76Y/I96L/K127E/L162R/M171V/N62H/P40V/Q125Y/R42H/S133A/S149N/S66Y/V115G/V209L/W38E); experiment: as above
[6] = target: HLA-DRB5*01:01/ *01:02/ *02:02 (Homo sapiens, UniProt P01903+Q30154); experiment: as above
[7] = Peptide solubility noted during ELISA optimization; type: physicochemical; conditions: qualitative; follow-up testing and optimization of ELISA

Compound | IC50 [1] [nM] | IC50 [2] [nM] | IC50 [3] [nM] | IC50 [4] [µM] | IC50 [5] [nM] | IC50 [6] [nM] | Solubility compared with MPO447–459 [7]
PVAATRTAVRAADYL [MPO105–119] | 7120 | 876 | 6170 | 14.5 | 433 | 321 | –
PILRGLMATPAKLNR [MPO545–559] | 12000 | 68 | 2480 | 32.8 | 8 | 29 | –
GEKLYQEARKIVGAM [MPO413–427, reference compound] | 53700 | 9350 | 19400 | 31.1 | 933 | 1440 | –
CC[C@H](C)[C@H](NC(=O)[C@H](CCCNC(=N)N)NC(=O)[C@@H]1CCCN1)C(=O)N[C@@H](C)C(=O)N[C@@H](CC(N)=O)C(=O)N[C@H](C(=O)N[C@@H](Cc1ccccc1)C(=O)N[C@H](C(=O)N[C@@H](CC(N)=O)C(=O)N[C@@H](C)C(=O)N[C@@H](Cc1ccccc1)C(=O)N[C@@H](CCCNC(=N)N)C(=O)N[C@@H](Cc1ccc(O)cc1)C(=O)NCC(=O)N[C@@H](Cc1c[nH]cn1)C(=O)O)[C@@H](C)O)C(C)C [MPO488–502] | 5620 | 725 | 1340 | 2.97 | 2 | 5 | –

Stronger by IC50 [1], values ahead:

IC50 [1] [nM] | IC50 [2] [nM] | IC50 [3] [nM] | IC50 [4] [µM] | IC50 [5] [nM] | IC50 [6] [nM] | Solubility compared with MPO447–459 [7] | Compound
38 | 17 | – | – | – | – | – | IKAVRIYIGDVMRQT [MPO447–461scramble, reference compound]
409 | 217 | 826 | 11 | 16 | 81 | – | MPELTSMHTLLLREH [MPO409–423]
1050 | 253 | – | – | – | – | – | PRWDGERLYQEARKIVGAMV [MPO435–454]
98 | 240 | 74 | 13.9 | 46 | 1210 | improved solubility | RKIVGAMVQIITYRD [MPO447–461]
1090 | 381 | 910 | 70 | 4140 | 1180 | – | DQERSLMFMQWGQLL [MPO245–259]
